Assay results taken from ChEMBL document CHEMBL1914366, “Bioassay-guided identification of an anti-inflammatory prenylated acylphloroglucinol from Melicope ptelefolia and molecular insights into its interaction with 5-lipoxygenase” (Bioorg Med Chem, 2011).
Active and inactive are the calls of the source. The rule behind the calls is not given here.

How the values were obtained:
Glycine max = experiment: Inhibition of soybean 15-LOX type 1-B assessed as inhibition of conversion of linoleic acid to (9Z,11E)-(13S)-13-hydroperoxyoctadeca-9,11-dienoate at 25 ug/ml preincubated for 10 mins before substrate addition measured after 6 mins by spectrophotometry
Procedure, shortened: (§1)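 Soybean lipoxygenase type I-B (80 U/well) in sodium phosphate buffer (100 mM, pH 8.0) was incubated with sample in MeOH for 10 min at 25 °C. Linoleic acid was then added and A234 was followed for 6 min. Samples were run in triplicate. Pure compounds were screened at a final 25 µg/mL.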

[1] = Inhibition of soybean 15-LOX type 1-B assessed as inhibition of conversion of linoleic acid to (9Z,11E)-(13S)-13-hydroperoxyoctadeca-9,11-dienoate preincubated for 10 mins before substrate addition measured after 6 mins by spectrophotometry; set-up: species or system Glycine max; procedure, shortened: as §1
[2] = target: T1, Polyunsaturated fatty acid 5-lipoxygenase (Homo sapiens, UniProt P09917); experiment: Inhibition of human 5-LOX in human peripheral blood mononuclear leukocytes assessed as inhibition of calymycin A23187-stimulated LTB4 production preincubated for 15 mins before stimulation measured after 15 mins by enzyme immunoassay
T1 sequence (P09917 whole entry): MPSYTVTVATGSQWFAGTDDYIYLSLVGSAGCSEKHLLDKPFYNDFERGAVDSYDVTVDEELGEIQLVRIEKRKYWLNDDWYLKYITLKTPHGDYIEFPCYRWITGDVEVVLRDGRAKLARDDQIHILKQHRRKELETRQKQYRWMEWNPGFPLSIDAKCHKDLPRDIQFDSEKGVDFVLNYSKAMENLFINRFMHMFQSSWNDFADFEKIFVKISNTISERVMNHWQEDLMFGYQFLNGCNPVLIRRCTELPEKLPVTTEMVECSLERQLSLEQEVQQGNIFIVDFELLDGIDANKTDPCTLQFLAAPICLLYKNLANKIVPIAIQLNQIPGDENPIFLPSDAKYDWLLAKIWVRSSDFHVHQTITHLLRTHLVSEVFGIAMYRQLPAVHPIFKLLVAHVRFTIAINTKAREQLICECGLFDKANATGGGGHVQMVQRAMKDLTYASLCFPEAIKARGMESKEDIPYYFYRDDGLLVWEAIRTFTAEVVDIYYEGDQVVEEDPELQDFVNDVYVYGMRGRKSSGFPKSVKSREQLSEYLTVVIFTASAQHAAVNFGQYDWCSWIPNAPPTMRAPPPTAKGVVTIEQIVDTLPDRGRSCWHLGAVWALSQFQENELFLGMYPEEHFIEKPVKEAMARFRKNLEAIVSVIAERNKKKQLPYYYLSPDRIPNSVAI
Procedure, shortened: (§2)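 Human peripheral blood mononuclear leukocytes (5 × 10^6 cells/ml) in HBSS were preincubated with compound or vehicle for 15 min at 37 °C. Calcimycin (A23187, 30 µM) was added for a further 15 min and the reaction was stopped with 1 N HCl. LTB4 was quantified by EIA. The assay was run by a contract laboratory.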

[3] = target: T2, Polyunsaturated fatty acid 5-lipoxygenase (Mus musculus) (UniProt P48999); experiment: (§3) Inhibition of 5-LOX in calcium ionophore A23187-stimulated NMRI mouse macrophage assessed as inhibition of LTC4 production preincubated for 60 mins before stimulation measured after 2 hrs by ELISA
T2 sequence (whole entry): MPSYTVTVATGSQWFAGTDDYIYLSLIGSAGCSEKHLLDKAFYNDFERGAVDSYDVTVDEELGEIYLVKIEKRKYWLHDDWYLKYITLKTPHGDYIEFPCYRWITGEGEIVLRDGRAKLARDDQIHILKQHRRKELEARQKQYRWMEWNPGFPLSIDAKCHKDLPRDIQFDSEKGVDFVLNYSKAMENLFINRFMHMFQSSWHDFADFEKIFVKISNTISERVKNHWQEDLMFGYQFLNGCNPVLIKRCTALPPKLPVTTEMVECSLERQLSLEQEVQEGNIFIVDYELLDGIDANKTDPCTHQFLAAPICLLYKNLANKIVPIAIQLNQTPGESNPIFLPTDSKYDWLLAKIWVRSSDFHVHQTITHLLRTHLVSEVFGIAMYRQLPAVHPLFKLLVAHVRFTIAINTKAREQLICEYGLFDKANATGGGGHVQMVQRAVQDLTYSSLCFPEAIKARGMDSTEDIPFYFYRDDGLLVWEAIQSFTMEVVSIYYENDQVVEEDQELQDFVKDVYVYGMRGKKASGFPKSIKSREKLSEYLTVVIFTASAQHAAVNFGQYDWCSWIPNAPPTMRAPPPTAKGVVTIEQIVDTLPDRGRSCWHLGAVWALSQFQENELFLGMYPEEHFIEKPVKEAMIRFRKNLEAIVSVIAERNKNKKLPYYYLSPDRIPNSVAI
Procedure, shortened: (§4)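 Male NMRI mice (20 ± 5 g) were given 1 ml thioglycolate ip and peritoneal macrophages were lavaged with PBS 3 days later. Cells were adhered overnight at 5 × 10^5 cells/well and then moved to serum-free DMEM. Compound was added for 60 min at 37 °C, then A23187 to a final 10^-6 M for 2 h. Supernatant cysLTs were measured by ELISA against a standard curve. Values are mean ± S.D., mostly triplicate, compared by unpaired t-test.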

[4] = target: T3, Polyunsaturated fatty acid 5-lipoxygenase (Mus musculus, UniProt P48999); experiment: as §3; procedure, shortened: as §4
T3 sequence (P48999 whole entry): T2 sequence (whole entry)

[5] = Cytotoxicity against NMRI mouse macrophages by MTT assay; assay type: cell-based; settings: macrophage
Procedure, shortened: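 Macrophages from the 5-LOX assay wells were used after supernatant collection. Cells received MTT (5 mg/ml in PBS, 20 µl/well) for 4 h at 37 °C, then the formazan was dissolved in DMSO and absorbance was read at 550 nm. Values are mean ± S.D., mostly from triplicate determinations.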

[6] = test system: Radical scavenging activity; experiment: Antioxidant activity assessed as DPPH radical scavenging activity; assay type: functional
Procedure, shortened: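 DPPH radical scavenging run by a previously published method, with quercetin as positive control; triplicate tests, with absorbances averaged before calculating activity.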

[7] = Metal chelating activity of the compound assessed as formation of iron complex in PBS at pH 7.4 at 50 uM after 10 secs by UV-vis spectrometry in presence of 100 uM FeSO4; assay type: functional
Procedure, shortened: (§5)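 Compound was taken from a 1 mM methanol stock and diluted to 50 µM in PBS (10 mM, pH 7.4). Salt solution (CuSO4, FeCl3 or FeSO4) was added at 50 or 100 µM. Absorption spectra from 200–600 nm were recorded after 10 s and compared with the compound alone.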

[8] = Metal chelating activity of the compound assessed as formation of copper complex in PBS at pH 7.4 at 50 uM after 10 secs by UV-vis spectrometry in presence of 100 uM CuSO4; assay type: functional; procedure, shortened: as §5
[9] = Metal chelating activity of the compound assessed as formation of iron complex in PBS at pH 7.4 at 50 uM after 10 secs by UV-vis spectrometry in presence of 100 uM FeCl3; assay type: functional; procedure, shortened: as §5
[10] = target: T4, Prostaglandin G/H synthase 1 (Homo sapiens, UniProt P23219); experiment: Inhibition of COX1 in human platelets assessed as inhibition of conversion of arachidonic acid to PGE2 preincubated for 15 mins before substrate addition measured after 15 mins by enzyme immunoassay
T4 sequence (P23219 whole entry): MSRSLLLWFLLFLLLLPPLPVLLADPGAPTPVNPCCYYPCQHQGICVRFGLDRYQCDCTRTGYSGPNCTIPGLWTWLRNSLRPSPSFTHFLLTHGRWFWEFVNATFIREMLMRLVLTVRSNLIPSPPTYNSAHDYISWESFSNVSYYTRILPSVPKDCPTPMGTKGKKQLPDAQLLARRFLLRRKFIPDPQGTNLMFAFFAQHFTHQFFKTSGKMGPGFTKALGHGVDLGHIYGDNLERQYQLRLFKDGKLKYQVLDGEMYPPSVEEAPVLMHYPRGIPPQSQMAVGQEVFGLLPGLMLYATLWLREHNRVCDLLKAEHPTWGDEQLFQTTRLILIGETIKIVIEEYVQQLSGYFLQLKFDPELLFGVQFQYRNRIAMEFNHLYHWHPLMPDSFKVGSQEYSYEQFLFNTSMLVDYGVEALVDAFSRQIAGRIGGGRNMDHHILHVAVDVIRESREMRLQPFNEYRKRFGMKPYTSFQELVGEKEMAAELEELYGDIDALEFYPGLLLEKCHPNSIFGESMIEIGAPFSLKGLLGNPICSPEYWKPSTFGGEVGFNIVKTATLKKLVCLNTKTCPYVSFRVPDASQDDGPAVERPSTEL
Procedure, shortened: (§6)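 Human platelets (5 × 10^7/ml) in HBSS (15 mM, pH 7.4) were incubated with compound or vehicle for 15 min at 37 °C. Arachidonic acid (100 µM) was added for 15 min and the reaction was stopped with 1 N HCl. PGE2 was measured by EIA. The assay was run by a contract laboratory.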

[11] = target: T5, Prostaglandin G/H synthase 2 (Homo sapiens, UniProt P35354); experiment: Inhibition of human recombinant COX2 expressed in insect Sf21 cells assessed as inhibition of conversion of arachidonic acid to PGE2 preincubated for 15 mins before substrate addition measured after 5 mins by enzyme immunoassay
T5 sequence (P35354 whole entry): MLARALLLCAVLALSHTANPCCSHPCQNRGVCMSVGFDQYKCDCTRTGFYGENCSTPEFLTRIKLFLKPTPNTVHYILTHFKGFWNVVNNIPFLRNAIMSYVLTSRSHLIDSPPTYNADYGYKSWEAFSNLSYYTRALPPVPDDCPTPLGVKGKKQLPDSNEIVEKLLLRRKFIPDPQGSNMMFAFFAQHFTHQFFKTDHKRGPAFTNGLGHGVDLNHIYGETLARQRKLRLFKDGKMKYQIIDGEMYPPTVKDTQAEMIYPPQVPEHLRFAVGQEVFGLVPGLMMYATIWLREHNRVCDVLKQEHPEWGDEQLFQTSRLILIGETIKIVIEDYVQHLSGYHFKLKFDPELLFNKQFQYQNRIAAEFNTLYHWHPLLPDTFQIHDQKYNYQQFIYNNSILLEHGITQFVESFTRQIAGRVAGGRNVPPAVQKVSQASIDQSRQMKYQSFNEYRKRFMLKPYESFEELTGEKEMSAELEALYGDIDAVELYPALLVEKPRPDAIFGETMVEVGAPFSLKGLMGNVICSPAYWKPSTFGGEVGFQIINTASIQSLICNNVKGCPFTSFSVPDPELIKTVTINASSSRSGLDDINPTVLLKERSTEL
Procedure, shortened: (§7)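 Human recombinant COX-2 expressed in Sf21 cells (0.11 U) was preincubated with compound or vehicle, 1 mM reduced GSH, 500 µM phenol and 1 µM hematin in Tris-HCl (100 mM, pH 7.7) for 15 min at 37 °C. Arachidonic acid (0.3 mM) was added for 5 min and the reaction was stopped with 1 N HCl. After centrifugation, PGE2 was measured by EIA.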

[12] = target: T6, Polyunsaturated fatty acid 5-lipoxygenase (Homo sapiens) (UniProt P09917); experiment: Inhibition of human 5-LOX in human peripheral blood mononuclear leukocytes assessed as inhibition of calymycin A23187 stimulated LTB4 production at 1 uM preincubated for 15 mins before stimulation measured after 15 mins by enzyme immunoassay; procedure, shortened: as §2
T6 sequence (whole entry): T1 sequence (P09917 whole entry)

[13] = target: T7, Prostaglandin G/H synthase 2 (Homo sapiens) (UniProt P35354); experiment: Inhibition of human recombinant COX2 expressed in insect Sf21 cells assessed as inhibition of conversion of arachidonic acid to PGE2 at 1 uM preincubated for 15 mins before substrate addition measured after 5 mins by enzyme immunoassay; procedure, shortened: as §7
T7 sequence (whole entry): T5 sequence (P35354 whole entry)

[14] = target: T4, Prostaglandin G/H synthase 1; experiment: Inhibition of COX1 in human platelets assessed as inhibition of conversion of arachidonic acid to PGE2 at 10 uM preincubated for 15 mins before substrate addition measured after 15 mins by enzyme immunoassay; procedure, shortened: as §6
[15] = target: T6, Polyunsaturated fatty acid 5-lipoxygenase (Homo sapiens); experiment: Inhibition of human 5-LOX in human peripheral blood mononuclear leukocytes assessed as inhibition of calymycin A23187 stimulated LTB4 production at 10 uM preincubated for 15 mins before stimulation measured after 15 mins by enzyme immunoassay; procedure, shortened: as §2
[16] = target: T6, Polyunsaturated fatty acid 5-lipoxygenase (Homo sapiens); experiment: Inhibition of human 5-LOX in human peripheral blood mononuclear leukocytes assessed as inhibition of calymycin A23187 stimulated LTB4 production at 0.1 uM preincubated for 15 mins before stimulation measured after 15 mins by enzyme immunoassay; procedure, shortened: as §2
[17] = target: T6, Polyunsaturated fatty acid 5-lipoxygenase (Homo sapiens); experiment: Inhibition of human 5-LOX in human peripheral blood mononuclear leukocytes assessed as inhibition of calymycin A23187 stimulated LTB4 production at 10 nM preincubated for 15 mins before stimulation measured after 15 mins by enzyme immunoassay; procedure, shortened: as §2
[18] = target: T7, Prostaglandin G/H synthase 2 (Homo sapiens); experiment: Inhibition of human recombinant COX2 expressed in insect Sf21 cells assessed as inhibition of conversion of arachidonic acid to PGE2 at 10 uM preincubated for 15 mins before substrate addition measured after 5 mins by enzyme immunoassay; procedure, shortened: as §7
[19] = target: T7, Prostaglandin G/H synthase 2 (Homo sapiens); experiment: Inhibition of human recombinant COX2 expressed in insect Sf21 cells assessed as inhibition of conversion of arachidonic acid to PGE2 at 0.1 uM preincubated for 15 mins before substrate addition measured after 5 mins by enzyme immunoassay; procedure, shortened: as §7
[20] = target: T7, Prostaglandin G/H synthase 2 (Homo sapiens); experiment: Inhibition of human recombinant COX2 expressed in insect Sf21 cells assessed as inhibition of conversion of arachidonic acid to PGE2 at 10 nM preincubated for 15 mins before substrate addition measured after 5 mins by enzyme immunoassay; procedure, shortened: as §7
[21] = target: T4, Prostaglandin G/H synthase 1; experiment: Inhibition of COX1 in human platelets assessed as inhibition of conversion of arachidonic acid to PGE2 at 1 uM preincubated for 15 mins before substrate addition measured after 15 mins by enzyme immunoassay; procedure, shortened: as §6
[22] = target: T4, Prostaglandin G/H synthase 1; experiment: Inhibition of COX1 in human platelets assessed as inhibition of conversion of arachidonic acid to PGE2 at 0.1 uM preincubated for 15 mins before substrate addition measured after 15 mins by enzyme immunoassay; procedure, shortened: as §6
[23] = target: T4, Prostaglandin G/H synthase 1; experiment: Inhibition of COX1 in human platelets assessed as inhibition of conversion of arachidonic acid to PGE2 at 10 nM preincubated for 15 mins before substrate addition measured after 15 mins by enzyme immunoassay; procedure, shortened: as §6

## CC(Cc1ccc(O)c(O)c1)C(C)Cc1ccc(O)c(O)c1 (stereo unspecified) [NORDIHYDROGUAIARETIC ACID]
Glycine max
  inhibition: 88.8%
[1]
  IC50: 9.82 µM

## CC(=O)c1c(O)cc(O)c(C/C=C(\C)CCC=C(C)C)c1O
[1]
  IC50: 20.4 µM
[2]
  IC50: 0.42 µM
[3]
  inhibition: Dose-dependent effect
[4]
  IC50: 1.8 µM
[5]
  Activity: Non-toxic
[6]
  IC50: 46 µM
[7]
  Activity: inactive
[8]
  Activity: inactive
[9]
  Activity: inactive
[10]
  IC50: 6.9 µM
[11]
  IC50: 0.4 µM
[12]
  inhibition: 75%
[13]
  inhibition: 60%
[14]
  inhibition: 91%
[15]
  inhibition: 102%
[16]
  inhibition: 13%
[17]
  inhibition: 6%
[18]
  inhibition: 100%
[19]
  inhibition: 28%
[20]
  inhibition: 14%
[21]
  inhibition: -9%
[22]
  inhibition: -1%
[23]
  inhibition: -5%

## O=c1c(O)c(-c2ccc(O)c(O)c2)oc2cc(O)cc(O)c12 [QUERCETIN]
[6]
  IC50: 6.91 µM
